Data on 23 molecules can be found in ChEMBL document CHEMBL1151895, “Discovery, synthesis, and biological evaluation of piperidinol analogs with anti-tuberculosis activity” (Bioorg Med Chem, 2009).

Molecules are shown by their SMILES. In brackets after ≈: the same amount, converted by molar mass.

For data set [1], the system named is Mycobacterium tuberculosis. Briefly: Antimicrobial activity against Mycobacterium tuberculosis H37Rv after 9 to 12 days by CLSI microbroth dilution technique. Format: functional. The method in brief: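 M. tuberculosis H37Rv grown in Middlebrook 7H9 with 10% OADC to OD600 0.4–0.6, frozen in aliquots of known CFU/mL. Compounds serially diluted in DMSO, added to 7H9 medium; 2×10^4 bacteria per well. Incubated at 37 °C for […]. MIC90 read visually as concentration inhibiting 90% of growth. Isoniazid control run in each experiment.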
In general terms: Broth dilution looks for growth in wells or tubes with falling amounts of substance.

Data set [2] in a line: Cytotoxicity against african green monkey Vero cells after 72 hrs by alamar blue assay. The format is cell-based. Conditions: chlorocebus sabaeus, read-out: LD50. The method in brief:
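Vero cells grown in phenol-free L15 medium with glutamine, penicillin-streptomycin and 10% bovine calf serum at 37°C. Compounds tested by microplate dilution for 72 h at 37°C. alamarBlue then added and plates incubated overnight at 37°C. Drug LD50 determined.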

Data set [3] is described as follows: Therapeutic index, CC50 for african green monkey Vero cells to MIC for Mycobacterium tuberculosis H37Rv. The format is cell-based.
The next data set has as its system Mus musculus. Briefly: Toxicity in mouse assessed as death at 50 to 100 mg/kg. Format: organism-based. The arrangement: dose 50-100 mg/kg. Conditions: in vivo.

For the molecule `N#CC1(c2ccccc2)CCN(C[C@@H](O)COc2ccc(Cl)cc2)CC1`, the minimum inhibitory concentration (MIC) in data set [1] was 25 µg/mL (≈ 67.4 µM).
In the case of `O[C@@H](COc1ccc(OC(F)(F)F)cc1)CN1CCC(O)(c2ccc(Cl)c(C(F)(F)F)c2)CC1`, the CC50 at 72 h in data set [2] worked out at 17.7 µg/mL (≈ 34.4 µM). In addition, the MIC in data set [1] came to 3.6 µg/mL (≈ 7.01 µM). In addition, the selectivity ratio in data set [3] turned out to be 4.9.
Regarding `O[C@@H](COc1ccc(Cl)cc1)CN1CCC(O)(c2ccc(Cl)c(C(F)(F)F)c2)CC1`, the CC50 at 72 h in data set [2] is 18.2 µg/mL (≈ 39.2 µM). Further, 1.4 µg/mL (≈ 3.02 µM) was the least that counted as inhibitory in data set [1] (MIC). Further, the Activity result with Mus musculus is on record as “Toxic”. Moreover, the selectivity ratio in data set [3] came out at 13.3.
As to `O[C@H](COc1ccc(F)cc1)CN1CCC(O)(c2ccc(Cl)c(C(F)(F)F)c2)CC1`, the CC50 at 72 h in data set [2] was found to be 25.8 µg/mL (≈ 57.6 µM). The MIC in data set [1] amounted to 3.9 µg/mL (≈ 8.71 µM). In data set [3], the selectivity ratio was 6.6.
The corresponding values for `O[C@H](COc1ccccc1)CN1CCC(O)(c2ccc(Cl)c(C(F)(F)F)c2)CC1` are 34.9 µg/mL (≈ 81.2 µM), 8.3 µg/mL (≈ 19.3 µM) and 4.2.
Taken in the same sequence, the figures for `Cc1cccc(C)c1OC[C@H](O)CN1CCC(O)(c2ccc(Cl)c(C(F)(F)F)c2)CC1` were 19.3 µg/mL (≈ 42.1 µM), 5.9 µg/mL (≈ 12.9 µM) and 3.3.
Taken in the same sequence, the figures for `O[C@H](COc1ccc(Cl)c(Cl)c1)CN1CCC(O)(c2ccc(Cl)c(C(F)(F)F)c2)CC1` were 18.7 µg/mL (≈ 37.5 µM), 7.3 µg/mL (≈ 14.6 µM) and 2.6.
Consider `O[C@H](COc1ccc(OC(F)(F)F)cc1)CN1CCC(O)(c2ccc(Cl)c(C(F)(F)F)c2)CC1`, for which the CC50 at 72 h in data set [2] worked out at 17.6 µg/mL (≈ 34.3 µM). Moreover, the minimum inhibitory concentration (MIC) in data set [1] is 7.3 µg/mL (≈ 14.2 µM). The selectivity ratio in data set [3] was 2.4.
In the case of `O[C@H](COc1ccc(C(F)(F)F)cc1)CN1CCC(O)(c2ccc(Cl)c(C(F)(F)F)c2)CC1`, the CC50 at 72 h in data set [2] was 18.7 µg/mL (≈ 37.6 µM). Further, in data set [1], the MIC came out at 1.7 µg/mL (≈ 3.41 µM). In addition, in data set [3], the selectivity ratio is 11.
As for `O[C@@H](COc1ccc(C(F)(F)F)cc1)CN1CCC(O)(c2ccc(Cl)c(C(F)(F)F)c2)CC1`, in data set [2], the CC50 at 72 h came to 18.3 µg/mL (≈ 36.8 µM). In data set [1], this molecule had a minimum inhibitory concentration (MIC) of 5.2 µg/mL (≈ 10.4 µM). Also, the selectivity ratio in data set [3] amounted to 3.5.
Take `O[C@@H](COc1ccc(F)cc1)CN1CCC(O)(c2ccc(Cl)c(C(F)(F)F)c2)CC1`: in data set [2], the CC50 at 72 h was determined as 20.8 µg/mL (≈ 46.4 µM). The MIC in data set [1] worked out at 10.4 µg/mL (≈ 23.2 µM). Besides, the selectivity ratio in data set [3] turned out to be 2.
As to `Cc1cccc(C)c1OC[C@@H](O)CN1CCC(O)(c2ccc(Cl)c(C(F)(F)F)c2)CC1`, the CC50 at 72 h in data set [2] came out at 19 µg/mL (≈ 41.5 µM). In data set [1], this molecule came in with an MIC of 4.7 µg/mL (≈ 10.3 µM). The selectivity ratio in data set [3] stood at 4.1.
On to `O[C@@H](COc1ccc(Cl)cc1)CN1CCC(O)(c2cccc(C(F)(F)F)c2)CC1`, for which, in data set [1], the minimum inhibitory concentration (MIC) was 25 µg/mL (≈ 58.2 µM).
Still for that read-out and setting: the figure for `O[C@@H](COc1ccc(Cl)cc1)CN1CC=C(c2ccc(Cl)cc2)CC1` is greater than 200 µg/mL.
`O[C@H](COc1ccc(Cl)cc1)CN1CCC(O)(c2ccc(Cl)c(C(F)(F)F)c2)CC1`: in data set [2], the CC50 at 72 h came to 17.9 µg/mL (≈ 38.6 µM). The same molecule registered an MIC in data set [1] of 3.8 µg/mL (≈ 8.18 µM). In addition, in data set [3], the selectivity ratio came out at 4.7.
Taken in the same sequence, the figures for `O[C@@H](COc1ccc(Cl)c(Cl)c1)CN1CCC(O)(c2ccc(Cl)c(C(F)(F)F)c2)CC1` were 18 µg/mL (≈ 36.1 µM), 3.1 µg/mL (≈ 6.22 µM) and 5.8.
In the case of `O[C@@H](COc1ccccc1)CN1CCC(O)(c2ccc(Cl)c(C(F)(F)F)c2)CC1`, the CC50 at 72 h in data set [2] is 27.7 µg/mL (≈ 64.4 µM). Moreover, in data set [1], it took 18.8 µg/mL (≈ 43.7 µM) to inhibit growth (MIC). Also, in data set [3], the selectivity ratio was found to be 1.5.
In data set [1], `O[C@@H](COc1ccc(Cl)cc1)CN1CCC(O)(c2ccc(Cl)cc2)CC1` had an MIC of 25 µg/mL (≈ 63.1 µM).
Take `O[C@H](CSc1ccccc1)CN1CCC(O)(c2ccc(Cl)c(C(F)(F)F)c2)CC1`: the CC50 at 72 h in data set [2] was 35.7 µg/mL (≈ 80.1 µM). This molecule also showed an MIC in data set [1] of 5.2 µg/mL (≈ 11.7 µM). In data set [3], the selectivity ratio is 6.8.
In data set [1], `O[C@@H](COc1ccc(Cl)cc1)CN1CCC(O)(c2ccccc2)CC1` had an MIC of 100 µg/mL (≈ 276 µM).
For `O[C@@H](CSc1ccccc1)CN1CCC(O)(c2ccc(Cl)c(C(F)(F)F)c2)CC1`, the CC50 at 72 h in data set [2] turned out to be 37.1 µg/mL (≈ 83.2 µM). The molecule further showed an MIC in data set [1] of 8.3 µg/mL (≈ 18.6 µM). Also, the selectivity ratio in data set [3] was 4.4.
Taken in the same sequence, the figures for `OC(COc1ccccc1)CN1CCC(O)(c2ccc(Cl)c(C(F)(F)F)c2)CC1` (racemic) were 19.5 µg/mL (≈ 45.4 µM), 10.4 µg/mL (≈ 24.2 µM) and 1.9.
Take `OC(COc1ccc(Cl)cc1)CN1CCC(O)(c2ccc(Cl)c(C(F)(F)F)c2)CC1` (racemic): the CC50 at 72 h in data set [2] is 17.9 µg/mL (≈ 38.6 µM). The molecule also yielded an MIC in data set [1] of 1.5 µg/mL (≈ 3.23 µM). The selectivity ratio in data set [3] was 11.9.

One may read the MIC as the lowest concentration found to suppress growth.
